# From ChEMBL document CHEMBL1137992, “Long hydrocarbon chain keto diols and diacids that favorably alter lipid disorders in vivo” (J Med Chem, 2004)
# pIC50: −log10 of the molar value.
# What was measured:
# [1] = Concentration required for inhibition of lipid synthesis in primary cultures of rat hepatocytes; type: functional, cell-based; conditions: Hepatocyte
# Method in brief: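 Primary hepatocytes from male Sprague-Dawley rats (Seglen isolation), plated at 1.5×10^5 cells/cm² on collagen in serum-containing DMEM, switched to serum-free medium after 4 h, grown overnight to monolayers. Cells incubated 4 h with 0.25 μCi [1-14C]acetate/well (1 Ci/mol final) plus 0, 1, 3, 10, 30, 100 or 300 μM compound. Lipids extracted into scintillant and counted; IC50 taken from lipid synthesis rates.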
# [2] = system: Rattus norvegicus; experiment: Amount of insulin in obese Zucker rats after 2 weeks of treatment at a dose of 30 mg/kg/day; type: functional
# Method in brief: (§1)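 Female obese Zucker rats [Crl:(Zuc)-faBR], 400–500 g, given daily oral gavage in 20% EtOH/80% PEG-200 for up to 14 days. After a 6-h fast, serum was collected pretreatment and at day 7 (orbital bleed) and day 14 (cardiac puncture) and stored at -80 °C. Insulin was measured by ELISA. Values are mean ± SEM.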
# [3] = system: Rattus norvegicus; experiment: Amount of insulin in obese Zucker rats at pre-treatment at a dose of 0 mg/kg/day; type: functional; method in brief: as §1
# [4] = system: Rattus norvegicus; experiment: Amount of insulin in obese Zucker rats at pre-treatment at a dose of 30 mg/kg/day; type: functional; method in brief: as §1
# [5] = system: Rattus norvegicus; experiment: Amount of triglycerides in obese Zucker rats at pre-treatment at a dose of 3 mg/kg/day; type: functional
# Method in brief: (§2)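 Female Zucker fatty rats [Crl:(Zuc)-faBR], 10–12 weeks old (400–500 g), dosed once daily by oral gavage in 20% EtOH/80% PEG-200 for up to 14 days. After a 6-h fast, serum was taken pre-dose, at day 7 (orbital venous plexus, O2/CO2 anaesthesia) and at day 14 (cardiac puncture), stored at −80 °C, and assayed on a Hitachi 912 automatic analyzer. Mean ± SEM.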
# [6] = system: Rattus norvegicus; experiment: Amount of triglycerides in obese Zucker rats after 1 week of treatment at a dose of 0 mg/kg/day; type: functional; method in brief: as §2
# [7] = system: Rattus norvegicus; experiment: Amount of triglycerides in obese Zucker rats after 1 week of treatment at a dose of 10 mg/kg/day; type: functional; method in brief: as §2
# [8] = system: Rattus norvegicus; experiment: Amount of HDL-cholesterol in obese Zucker rats after 1 week of treatment at a dose of 10 mg/kg/day; type: functional
# Method in brief: (§3)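 Female Zucker fatty rats [Crl:(Zuc)-faBR], 10–12 weeks old (400–500 g), dosed once daily by oral gavage in 20% EtOH/80% PEG-200 (dose volume 0.25% of body weight). Rats were fasted 6 h and bled before dosing and at day 7 (orbital plexus), and at day 14 (cardiac puncture). Serum cholesterol fractions came from Superose 6 gel-filtration lipoprotein profiles (% peak area × serum total cholesterol). Values are mean ± SEM.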
# [9] = system: Rattus norvegicus; experiment: Amount of non-HDL-cholesterol in obese Zucker rats after 1 week of treatment at a dose of 0 mg/kg/day; type: functional; method in brief: as §3
# [10] = system: Rattus norvegicus; experiment: Amount of non-HDL-cholesterol in obese Zucker rats after 1 week of treatment at a dose of 30 mg/kg/day; type: functional; method in brief: as §3
# [11] = system: Rattus norvegicus; experiment: Percent increase in HDL-cholesterol in obese Zucker rats after 1 week of treatment at a dose of 100 mg/kg/day; type: functional
# Method in brief: (§4)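 Female Zucker fatty rats [Crl:(Zuc)-faBR], 10–12 weeks, 400–500 g, acclimated 7 days on chow. Compound or vehicle (20% EtOH/80% PEG-200) given by daily oral gavage for 2 weeks, 0–100 mg/kg/day. After a 6 h fast, blood was taken before dosing, at 1 wk and at 2 wk. Serum lipids, NEFA and insulin (ELISA) were measured; glucose by glucometer. HDL/non-HDL-C came from Superose 6 gel-filtration profiles. Values are % change from pretreatment, mean ± SEM.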
# [12] = system: Rattus norvegicus; experiment: Percentage change of HDL cholesterol levels in obese female Zucker rats after 1 week of pre-treatment at a dose of 100 mg/kg/day; type: functional
# Method in brief: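 Obese female Zucker fatty rats were gavaged once daily with 30 or 100 mg/kg/day in 20% EtOH/80% PEG-200 for 2 weeks. Sera were collected after a 6 h fast, before dosing, at 1 week (orbital plexus) and at 2 weeks (cardiac puncture). HDL-C was total cholesterol multiplied by HDL area fraction from gel-filtration lipoprotein profiles. Reported as % change from pretreatment ± SEM.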
# [13] = system: Rattus norvegicus; experiment: Percentage change of non-HDL cholesterol levels in obese female Zucker rats after 2 weeks of pre-treatment at a dose of 100 mg/kg/day; type: functional
# Method in brief: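 Female Zucker fatty rats [Crl:(Zuc)-faBR], 10–12 weeks old (400–500 g), acclimated 7 days and fed rodent chow. Dosed once daily by oral gavage in 20% EtOH/80% PEG-200 (v/v), at 0.25% of body weight, for 2 weeks. Blood taken after a 6-h fast: orbital plexus before dosing and at day 7, cardiac puncture at day 14. Serum lipoprotein cholesterol measured by Superose 6 gel filtration with on-line cholesterol detection. Values are % change from pretreatment, mean ± SEM.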
# [14] = system: Rattus norvegicus; experiment: Amount of nonesterified fatty acids in obese Zucker rats after 2 weeks of treatment at a dose of 3 mg/kg/day; type: functional; method in brief: as §2
# [15] = system: Rattus norvegicus; experiment: Percent decrease in triglycerides in obese Zucker rats after 2 weeks of treatment at a dose of 100 mg/kg/day; type: functional; set-up: scale not given: the % may be the effect or the level left; method in brief: as §4
# [16] = system: Rattus norvegicus; experiment: Percent increase in HDL-cholesterol in obese Zucker rats after 1 week of treatment at a dose of 30 mg/kg/day; type: functional; method in brief: as §4
# [17] = system: Rattus norvegicus; experiment: Amount of nonesterified fatty acids in obese Zucker rats after 1 week of treatment at a dose of 100 mg/kg/day; type: functional; method in brief: as §2
# [18] = system: Rattus norvegicus; experiment: Amount of nonesterified fatty acids in obese Zucker rats after 2 weeks of treatment at a dose of 10 mg/kg/day; type: functional; method in brief: as §2
# [19] = system: Rattus norvegicus; experiment: Amount of triglycerides in obese Zucker rats after 1 week of treatment at a dose of 100 mg/kg/day; type: functional; method in brief: as §2
# [20] = system: Rattus norvegicus; experiment: Amount of glucose in obese Zucker rats after 1 week of treatment at a dose of 10 mg/kg/day; type: functional
# Method in brief: (§5)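 Female Zucker fatty rats [Crl:(Zuc)-faBR], 10–12 weeks old (400–500 g), gavaged daily with vehicle (20% EtOH/80% PEG-200, 0.25% of body weight) or compound. After a 6-h fast, blood glucose was read by glucometer from tail-prick blood of unanesthetized rats before dosing and after 1 and 2 weeks. Values are mean ± SEM.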
# [21] = system: Rattus norvegicus; experiment: Amount of triglycerides in obese Zucker rats at pre-treatment at a dose of 10 mg/kg/day; type: functional; method in brief: as §2
# [22] = system: Rattus norvegicus; experiment: Amount of glucose in obese Zucker rats after 2 weeks of treatment at a dose of 0 mg/kg/day; type: functional; method in brief: as §5
# [23] = system: Rattus norvegicus; experiment: Amount of insulin in obese Zucker rats after 1 week of treatment at a dose of 10 mg/kg/day; type: functional; method in brief: as §1
# [24] = system: Rattus norvegicus; experiment: Amount of insulin in obese Zucker rats after 2 weeks of treatment at a dose of 0 mg/kg/day; type: functional; method in brief: as §1
# [25] = system: Rattus norvegicus; experiment: Amount of insulin in obese Zucker rats after 1 week of treatment at a dose of 100 mg/kg/day; type: functional; method in brief: as §1
# [26] = system: Rattus norvegicus; experiment: Amount of glucose in obese Zucker rats at pre-treatment at a dose of 100 mg/kg/day; type: functional; method in brief: as §5
Compound,pIC50 [1],Activity [2],Activity [3],Activity [4],Activity [5],Activity [6],Activity [7],Activity [8],Activity [9],Activity [10],Activity [11],Change [12],Change [13],Activity [14],Activity [15],Activity [16],Activity [17],Activity [18],Activity [19],Activity [20],other results
CC(C)(CO)CCCCC(=O)CCCCC(C)(C)CO,5.40,9.8 ng/mL,9.1 ng/mL,9.3 ng/mL,755 mg/dL,1114 mg/dL,602 mg/dL,52 mg/dL,36 mg/dL,28 mg/dL,73%,111%,-10%,1.6 mg/dL,-33%,40%,0.98 mg/dL,1 mg/dL,485 mg/dL,110 mg/dL,Activity [21]: 777 mg/dL; Activity [22]: 116 mg/dL; Activity [23]: 7.5 ng/mL; Activity [24]: 7.7 ng/mL; Activity [25]: 10.9 ng/mL; Activity [26]: 114 mg/dL
CC(C)(CCCCC(=O)CCCCC(C)(C)C(=O)O)C(=O)O,5.52,8.5 ng/mL,9.8 ng/mL,7.7 ng/mL,996 mg/dL,1333 mg/dL,692 mg/dL,47 mg/dL,43 mg/dL,37 mg/dL,74%,54%,-41%,1.5 mg/dL,-54%,56%,0.81 mg/dL,1.5 mg/dL,383 mg/dL,105 mg/dL,Activity [21]: 1143 mg/dL; Activity [22]: 118 mg/dL; Activity [23]: 7.7 ng/mL; Activity [24]: 0.058 ng/mL; Activity [25]: 9 ng/mL; Activity [26]: 110 mg/dL
CC(C)(CCCCCC(=O)CCCCCC(C)(C)C(=O)O)C(=O)O,5.52,7.7 ng/mL,9.1 ng/mL,9.8 ng/mL,905 mg/dL,1119 mg/dL,553 mg/dL,136 mg/dL,29 mg/dL,14 mg/dL,51%,72%,-99%,1 mg/dL,-92%,156%,0.98 mg/dL,0.95 mg/dL,69 mg/dL,122 mg/dL,Activity [21]: 863 mg/dL; Activity [22]: 120 mg/dL; Activity [23]: 10.5 ng/mL; Activity [24]: 8.1 ng/mL; Activity [25]: 6.4 ng/mL; Activity [26]: 117 mg/dL
